The results in this text go back to ChEMBL document CHEMBL1649420, “Identifying chelators for metalloprotein inhibitors using a fragment-based approach” (J Med Chem, 2011).

The target of assay [1] is T1, Polyunsaturated fatty acid 5-lipoxygenase (Homo sapiens) (UniProt P09917).
T1 sequence (whole entry): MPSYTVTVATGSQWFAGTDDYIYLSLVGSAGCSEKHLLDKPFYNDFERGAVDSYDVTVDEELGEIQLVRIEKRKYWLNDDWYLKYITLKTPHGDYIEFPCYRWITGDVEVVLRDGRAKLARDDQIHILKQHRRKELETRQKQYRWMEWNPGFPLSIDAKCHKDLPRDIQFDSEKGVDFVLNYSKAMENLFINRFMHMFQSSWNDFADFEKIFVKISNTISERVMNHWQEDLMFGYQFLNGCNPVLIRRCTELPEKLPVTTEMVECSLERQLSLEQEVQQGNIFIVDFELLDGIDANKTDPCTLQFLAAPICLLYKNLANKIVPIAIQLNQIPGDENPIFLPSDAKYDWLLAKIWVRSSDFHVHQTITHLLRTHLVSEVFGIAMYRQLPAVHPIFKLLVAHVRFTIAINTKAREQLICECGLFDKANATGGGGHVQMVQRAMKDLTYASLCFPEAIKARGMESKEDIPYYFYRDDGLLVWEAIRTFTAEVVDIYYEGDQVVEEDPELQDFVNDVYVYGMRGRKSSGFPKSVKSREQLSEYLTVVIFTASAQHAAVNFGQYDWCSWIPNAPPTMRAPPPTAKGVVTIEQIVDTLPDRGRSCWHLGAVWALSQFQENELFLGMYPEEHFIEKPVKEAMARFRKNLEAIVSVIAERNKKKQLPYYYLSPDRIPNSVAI
The assay can be described thus: Inhibition of human recombinant 5-lipoxygenase at 1 mM after 10 mins by fluorescence assay.

The target in assay [2] is T2, 72 kDa type IV collagenase (Homo sapiens, UniProt P08253). The assay can be described thus: Inhibition of human recombinant MMP2 after 30 mins. Put shortly:
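Enzyme (1.16 U) preincubated 30 min at 37 °C with fragment in 50 mM HEPES, 10 mM CaCl2, 0.05% Brij-35, pH 7.5. Fluorogenic Mca peptide substrate (4 μM final) then added. Rate of fluorescence increase compared with no-inhibitor control (100%). Single-point 25 μM final for the 8-hydroxyquinoline sublibrary. IC50 fitted to dose-response curves from serial dilutions of DMSO stocks.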
Target sequence in this assay (P08253 whole entry, the tested form may be a part): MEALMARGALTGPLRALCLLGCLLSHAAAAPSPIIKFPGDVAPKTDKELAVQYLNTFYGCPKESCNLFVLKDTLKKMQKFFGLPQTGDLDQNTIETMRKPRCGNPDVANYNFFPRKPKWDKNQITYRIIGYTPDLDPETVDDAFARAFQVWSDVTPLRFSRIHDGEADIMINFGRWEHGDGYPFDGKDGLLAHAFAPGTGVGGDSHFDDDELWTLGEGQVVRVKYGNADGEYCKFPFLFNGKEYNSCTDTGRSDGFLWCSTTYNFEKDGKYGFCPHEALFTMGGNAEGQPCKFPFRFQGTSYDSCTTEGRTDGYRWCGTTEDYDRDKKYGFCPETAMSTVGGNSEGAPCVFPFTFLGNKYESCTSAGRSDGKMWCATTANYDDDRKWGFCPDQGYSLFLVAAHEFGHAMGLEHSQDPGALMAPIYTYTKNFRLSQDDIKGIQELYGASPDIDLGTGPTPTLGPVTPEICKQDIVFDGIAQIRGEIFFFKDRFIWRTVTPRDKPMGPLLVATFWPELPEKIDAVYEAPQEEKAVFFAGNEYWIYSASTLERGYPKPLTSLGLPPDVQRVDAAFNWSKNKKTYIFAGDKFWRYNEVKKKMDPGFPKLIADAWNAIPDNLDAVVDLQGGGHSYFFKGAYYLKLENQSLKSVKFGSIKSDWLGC

The next assay has as its target T3, Lethal factor (Bacillus anthracis, UniProt P15917).
T3 sequence (P15917 whole entry): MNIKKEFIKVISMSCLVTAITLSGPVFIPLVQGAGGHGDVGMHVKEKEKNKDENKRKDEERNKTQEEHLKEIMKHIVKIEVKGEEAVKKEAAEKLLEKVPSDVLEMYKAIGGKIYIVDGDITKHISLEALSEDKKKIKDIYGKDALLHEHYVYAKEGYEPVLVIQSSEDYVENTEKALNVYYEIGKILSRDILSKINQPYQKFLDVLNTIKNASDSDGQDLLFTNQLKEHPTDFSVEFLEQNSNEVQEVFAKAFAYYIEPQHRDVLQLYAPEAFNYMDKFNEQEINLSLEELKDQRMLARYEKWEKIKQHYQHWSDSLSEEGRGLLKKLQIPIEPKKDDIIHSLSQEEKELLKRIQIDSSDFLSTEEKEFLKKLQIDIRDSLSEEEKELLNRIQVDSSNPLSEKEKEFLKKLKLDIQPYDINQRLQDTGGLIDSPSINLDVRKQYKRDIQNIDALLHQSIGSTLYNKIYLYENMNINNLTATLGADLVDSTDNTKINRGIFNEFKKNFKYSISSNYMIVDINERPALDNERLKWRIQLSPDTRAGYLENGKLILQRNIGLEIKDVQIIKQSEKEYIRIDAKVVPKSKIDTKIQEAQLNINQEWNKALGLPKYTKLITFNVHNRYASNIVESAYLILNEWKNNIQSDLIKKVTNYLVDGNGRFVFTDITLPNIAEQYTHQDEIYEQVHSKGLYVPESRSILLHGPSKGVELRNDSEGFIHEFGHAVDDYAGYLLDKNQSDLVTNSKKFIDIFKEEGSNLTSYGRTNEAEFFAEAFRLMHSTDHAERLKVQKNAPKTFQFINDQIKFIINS
The assay can be described thus: Inhibition of recombinant anthrax lethal factor after 30 mins by fluorescence assay.

Assay [3] deals with T4, Tyrosinase (Agaricus bisporus) (UniProt O42713).
T4 sequence (whole entry): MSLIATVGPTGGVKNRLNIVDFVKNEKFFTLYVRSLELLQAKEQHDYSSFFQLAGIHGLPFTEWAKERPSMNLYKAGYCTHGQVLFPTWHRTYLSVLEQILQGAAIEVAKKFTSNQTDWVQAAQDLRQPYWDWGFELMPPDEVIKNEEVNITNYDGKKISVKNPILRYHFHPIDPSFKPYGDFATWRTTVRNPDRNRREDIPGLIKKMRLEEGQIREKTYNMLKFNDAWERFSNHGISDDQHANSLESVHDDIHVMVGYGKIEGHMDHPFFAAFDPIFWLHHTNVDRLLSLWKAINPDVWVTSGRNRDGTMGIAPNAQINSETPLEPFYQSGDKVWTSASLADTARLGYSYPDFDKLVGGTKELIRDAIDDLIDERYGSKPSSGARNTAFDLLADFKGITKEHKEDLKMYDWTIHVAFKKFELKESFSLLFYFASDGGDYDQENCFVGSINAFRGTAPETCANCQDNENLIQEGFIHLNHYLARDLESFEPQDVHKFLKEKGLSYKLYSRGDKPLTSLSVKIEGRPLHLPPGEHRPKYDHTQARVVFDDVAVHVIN
To be noted: at 1 mM.

Assay [4] deals with T5, Lethal factor (Bacillus anthracis) (UniProt P15917).
T5 sequence (whole entry): T3 sequence (P15917 whole entry)
To be noted: at 1 mM.

In assay [5] the target is T6, Interstitial collagenase (Homo sapiens) (UniProt P03956).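 Note: recombinant human enzyme, with inhibition measured after 30 min.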
T6 sequence (whole entry): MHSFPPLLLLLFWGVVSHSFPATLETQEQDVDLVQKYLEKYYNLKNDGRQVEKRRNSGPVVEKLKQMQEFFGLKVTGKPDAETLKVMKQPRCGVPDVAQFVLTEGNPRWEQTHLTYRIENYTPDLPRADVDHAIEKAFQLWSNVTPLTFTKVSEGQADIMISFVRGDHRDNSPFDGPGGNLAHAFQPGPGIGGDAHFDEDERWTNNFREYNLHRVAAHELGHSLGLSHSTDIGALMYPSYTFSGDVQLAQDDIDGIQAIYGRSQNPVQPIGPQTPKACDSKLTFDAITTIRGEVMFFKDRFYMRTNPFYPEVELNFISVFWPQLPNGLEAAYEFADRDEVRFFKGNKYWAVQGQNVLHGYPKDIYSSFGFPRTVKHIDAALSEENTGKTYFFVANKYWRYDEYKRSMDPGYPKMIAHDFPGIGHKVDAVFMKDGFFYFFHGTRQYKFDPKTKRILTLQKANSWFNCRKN
To be noted: at 1 mM.

Assay [6] addresses T2, 72 kDa type IV collagenase. The note with it: at 1 mM.
Target sequence in this assay (P08253 110-660 limits assumed): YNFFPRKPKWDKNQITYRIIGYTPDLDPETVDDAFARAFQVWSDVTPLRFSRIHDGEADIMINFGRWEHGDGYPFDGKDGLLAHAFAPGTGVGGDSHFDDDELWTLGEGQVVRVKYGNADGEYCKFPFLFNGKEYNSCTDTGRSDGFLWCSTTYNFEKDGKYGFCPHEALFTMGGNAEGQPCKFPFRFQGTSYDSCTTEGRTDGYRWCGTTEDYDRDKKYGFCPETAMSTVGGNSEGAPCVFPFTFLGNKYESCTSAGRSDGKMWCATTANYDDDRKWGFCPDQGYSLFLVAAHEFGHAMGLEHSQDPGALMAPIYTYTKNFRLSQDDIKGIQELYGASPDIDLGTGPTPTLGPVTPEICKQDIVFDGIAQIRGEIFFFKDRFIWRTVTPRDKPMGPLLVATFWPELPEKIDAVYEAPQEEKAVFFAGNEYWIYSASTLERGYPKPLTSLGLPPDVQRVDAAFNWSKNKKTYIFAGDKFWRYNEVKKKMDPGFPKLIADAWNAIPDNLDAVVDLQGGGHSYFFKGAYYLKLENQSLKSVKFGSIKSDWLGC
The target in assay [7] is Stromelysin-1 (Homo sapiens) (UniProt P08254). To be noted: at 1 mM.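 Note: recombinant enzyme, inhibition read after a 30 min incubation.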
Chain of Stromelysin-1 (Homo sapiens) (P08254 100-477 limits assumed): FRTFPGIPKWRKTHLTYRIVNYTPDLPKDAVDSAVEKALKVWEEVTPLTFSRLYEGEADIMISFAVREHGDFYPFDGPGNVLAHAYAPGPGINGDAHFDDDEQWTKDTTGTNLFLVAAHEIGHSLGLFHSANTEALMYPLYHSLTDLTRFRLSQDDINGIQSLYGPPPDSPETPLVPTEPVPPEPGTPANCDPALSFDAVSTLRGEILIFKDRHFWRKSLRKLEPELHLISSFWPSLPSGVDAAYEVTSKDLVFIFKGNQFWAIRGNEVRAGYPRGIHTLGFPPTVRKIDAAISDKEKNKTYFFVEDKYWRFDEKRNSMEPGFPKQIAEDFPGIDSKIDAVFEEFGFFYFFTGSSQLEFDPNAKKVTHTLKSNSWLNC
The target in assay [8] is Neutrophil collagenase (Homo sapiens) (UniProt P22894). To be noted: at 1 mM.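 Note: recombinant human MMP8 enzyme, percent inhibition read after 30 min.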
Chain of Neutrophil collagenase (Homo sapiens) (P22894 101-467 limits assumed): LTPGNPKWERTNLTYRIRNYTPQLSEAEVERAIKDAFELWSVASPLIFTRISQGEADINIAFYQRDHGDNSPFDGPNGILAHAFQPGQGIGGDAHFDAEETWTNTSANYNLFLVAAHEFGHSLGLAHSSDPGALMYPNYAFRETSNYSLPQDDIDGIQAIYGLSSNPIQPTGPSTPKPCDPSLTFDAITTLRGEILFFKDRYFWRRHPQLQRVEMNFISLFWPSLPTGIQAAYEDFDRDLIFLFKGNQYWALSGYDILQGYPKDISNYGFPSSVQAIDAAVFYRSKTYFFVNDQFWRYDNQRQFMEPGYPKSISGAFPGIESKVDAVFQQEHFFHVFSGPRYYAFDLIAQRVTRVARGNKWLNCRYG
In assay [9] the target is Matrix metalloproteinase-9 (Homo sapiens) (UniProt P14780). The note with it: at 1 mM.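 Note: recombinant human MMP9, activity read after 30 min.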
Chain of Matrix metalloproteinase-9 (Homo sapiens) (P14780 whole entry): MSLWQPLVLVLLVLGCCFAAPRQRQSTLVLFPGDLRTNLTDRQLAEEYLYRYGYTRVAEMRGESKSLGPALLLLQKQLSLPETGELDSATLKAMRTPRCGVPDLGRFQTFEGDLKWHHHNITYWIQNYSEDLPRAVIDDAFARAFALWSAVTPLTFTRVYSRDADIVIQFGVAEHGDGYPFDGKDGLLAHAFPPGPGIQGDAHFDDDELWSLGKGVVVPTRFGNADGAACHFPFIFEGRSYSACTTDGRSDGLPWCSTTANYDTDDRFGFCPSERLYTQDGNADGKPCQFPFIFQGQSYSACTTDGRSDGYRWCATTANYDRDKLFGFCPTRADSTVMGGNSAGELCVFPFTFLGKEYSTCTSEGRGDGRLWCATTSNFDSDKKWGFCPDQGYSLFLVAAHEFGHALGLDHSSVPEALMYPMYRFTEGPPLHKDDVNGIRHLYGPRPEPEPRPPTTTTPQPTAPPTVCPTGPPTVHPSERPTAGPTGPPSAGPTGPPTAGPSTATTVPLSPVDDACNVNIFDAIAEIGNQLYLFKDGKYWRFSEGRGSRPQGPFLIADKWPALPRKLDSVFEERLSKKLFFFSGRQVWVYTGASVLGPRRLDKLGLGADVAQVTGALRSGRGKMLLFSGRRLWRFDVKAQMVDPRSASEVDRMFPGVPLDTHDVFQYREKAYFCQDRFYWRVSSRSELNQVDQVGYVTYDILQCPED

For the compound `Oc1coccc1=S`, the inhibition was 94% in assay [1]; 97% in assay [3]; 101% in [4]; 99% in assay [5]; 100% in [6]; 98% in assay [7]. Further, the inhibition in assay [8] was determined as 102%; in assay [9] it was 100%. Also, the 50% inhibitory concentration (IC50) in [2] worked out at 76 µM; on Lethal factor it was 204 µM.

By inhibition is commonly meant the drop in the measured response relative to a control, in per cent. For orientation: IC50 means the concentration at which inhibition is half-maximal.
